# In ChEMBL document CHEMBL4325934, “Discovery of 12-Thiazole Abietanes as Selective Inhibitors of the Human Metabolic Serine Hydrolase hABHD16A” (ACS Med Chem Lett, 2018):
# Activity calls are given as the source filed them. The rule behind the calls is not given here.
# Experiments:
# [1] = target: T1, ABHD12 (lysophosphatidylserine lipase) (Homo sapiens, UniProt Q8N2K0); assay: Inhibition of human ABHD12 expressed in HEK293 cells assessed as residual activity at 10 uM preincubated for 30 mins followed by 1-AG substrate addition and measured after 90 to 120 mins by fluorometric assay relative to control; assay type: cell-based; details: HEK293 cells that express human ABHD12, probe 1-AG, read-out: Activity
# T1 sequence (Q8N2K0 whole entry): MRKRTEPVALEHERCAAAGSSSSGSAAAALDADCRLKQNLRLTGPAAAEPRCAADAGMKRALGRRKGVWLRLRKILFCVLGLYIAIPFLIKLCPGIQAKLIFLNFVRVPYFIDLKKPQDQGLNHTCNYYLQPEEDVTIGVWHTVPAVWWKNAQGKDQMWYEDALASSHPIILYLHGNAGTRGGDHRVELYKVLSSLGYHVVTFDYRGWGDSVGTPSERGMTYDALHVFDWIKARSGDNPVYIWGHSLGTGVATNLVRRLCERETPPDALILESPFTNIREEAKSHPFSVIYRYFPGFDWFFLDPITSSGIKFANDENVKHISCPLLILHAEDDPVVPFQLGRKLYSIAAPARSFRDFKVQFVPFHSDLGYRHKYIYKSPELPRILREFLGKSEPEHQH
# Summary of the method: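 Screened at 10 µM in lysates of HEK293 cells overexpressing human ABHD12, given as remaining hydrolase activity relative to control (mean ± SD, n=2-3).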
# [2] = target: T2, Phosphatidylserine lipase ABHD16A (Homo sapiens) (UniProt O95870); assay: Inhibition of human ABHD16A expressed in HEK293 cells assessed as residual activity at 10 uM preincubated for 30 mins followed by 1-LG substrate addition and measured after 90 to 120 mins by fluorometric assay relative to control; assay type: cell-based
# T2 sequence (whole entry): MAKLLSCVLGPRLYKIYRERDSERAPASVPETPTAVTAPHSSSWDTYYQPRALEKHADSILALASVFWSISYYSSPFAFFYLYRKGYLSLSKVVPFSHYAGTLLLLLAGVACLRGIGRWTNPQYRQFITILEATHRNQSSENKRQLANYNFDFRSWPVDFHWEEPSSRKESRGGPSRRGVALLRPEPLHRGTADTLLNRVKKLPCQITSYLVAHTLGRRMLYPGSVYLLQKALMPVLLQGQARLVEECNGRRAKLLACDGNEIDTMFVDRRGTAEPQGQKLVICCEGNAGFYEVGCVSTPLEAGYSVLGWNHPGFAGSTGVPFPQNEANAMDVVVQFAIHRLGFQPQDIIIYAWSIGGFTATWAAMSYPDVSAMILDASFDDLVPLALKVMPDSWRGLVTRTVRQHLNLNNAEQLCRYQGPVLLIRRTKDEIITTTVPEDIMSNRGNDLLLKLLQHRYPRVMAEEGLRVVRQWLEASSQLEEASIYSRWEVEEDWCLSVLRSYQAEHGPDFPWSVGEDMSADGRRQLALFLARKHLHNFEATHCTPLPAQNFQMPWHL
# Summary of the method: (§1)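 Lysates of HEK293 cells transiently overexpressing human ABHD16A were pretreated 30 min with DMSO (control) or inhibitor, then 1-LG substrate was added (25 µM final), and liberated glycerol was measured. The single-concentration screen was at 10 µM, reported as % control activity (mean ± SD, n=2-3). Dose-responses used four concentrations (0.1-100 µM), duplicate wells, two independent experiments.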
# [3] = target: T2, Phosphatidylserine lipase ABHD16A (Homo sapiens); assay: Inhibition of human ABHD16A expressed in HEK293 cells assessed as residual activity at 100 uM preincubated for 30 mins followed by 1-LG substrate addition and measured after 90 to 120 mins by fluorometric assay relative to control; assay type: cell-based; summary of the method: as §1
# [4] = target: T3, Phosphatidylserine lipase ABHD16A (Homo sapiens, UniProt O95870); assay: Reversible inhibition of human ABHD16A expressed in HEK293 cells preincubated for 30 mins followed by 40 fold compound dilution and subsequent 1-LG substrate addition and measured at 30 mins time interval for 120 mins by fluorometric assay; assay type: cell-based
# T3 sequence (O95870 whole entry): T2 sequence (whole entry)
# Summary of the method: (§2)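 Reversibility test: hABHD16A-HEK293 lysate treated with inhibitor was rapidly diluted 40-fold before substrate addition. Inhibitor range extended up to 1 mM, and potency was compared with the routine assay (30 min pretreatment, 1-LG hydrolysis, glycerol read-out). Mean ± SD from two independent experiments.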
# [5] = target: T4, Phosphatidylserine lipase ABHD16A (Rattus norvegicus) (UniProt Q6MG55); assay: Inhibition of TAMRA-FP binding to ABHD16A in rat cerebellar membranes at 200 uM preincubated for 1 hr followed by TAMRA-FP addition measured after 1 hr by fluorescence based ABPP analysis; assay type: cell membranes; details: Cerebellum, Membrane
# T4 sequence (whole entry): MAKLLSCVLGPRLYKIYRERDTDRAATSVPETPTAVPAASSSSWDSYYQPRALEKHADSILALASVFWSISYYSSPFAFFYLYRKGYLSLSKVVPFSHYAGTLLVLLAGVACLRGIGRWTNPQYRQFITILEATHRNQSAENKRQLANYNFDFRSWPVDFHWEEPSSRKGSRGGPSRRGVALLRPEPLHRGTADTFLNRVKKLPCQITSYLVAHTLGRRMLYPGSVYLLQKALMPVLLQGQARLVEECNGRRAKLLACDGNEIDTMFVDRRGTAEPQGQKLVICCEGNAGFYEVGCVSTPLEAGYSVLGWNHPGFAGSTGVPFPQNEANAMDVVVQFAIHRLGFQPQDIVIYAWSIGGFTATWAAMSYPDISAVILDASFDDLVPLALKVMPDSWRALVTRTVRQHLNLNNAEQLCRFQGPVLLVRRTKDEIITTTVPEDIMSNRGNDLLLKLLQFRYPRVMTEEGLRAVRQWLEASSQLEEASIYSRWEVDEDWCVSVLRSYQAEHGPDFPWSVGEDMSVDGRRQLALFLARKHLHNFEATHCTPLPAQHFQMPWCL
# Summary of the method: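 Competitive ABPP in rat cerebellar membrane proteome: the proteome was pretreated with inhibitor, then labelled with the TAMRA-FP probe, and loss of band labelling was read by fluorescence. Reversible test inhibitors were used at 20 and 200 µM.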
# [6] = target: T3, Phosphatidylserine lipase ABHD16A; assay: Inhibition of human ABHD16A expressed in HEK293 cells preincubated for 30 mins followed by 1-LG substrate addition and measured after 90 to 120 mins by fluorometric assay; assay type: cell-based; summary of the method: as §1
# [7] = target: T2, Phosphatidylserine lipase ABHD16A (Homo sapiens); assay: Inhibition of TAMRA-FP binding to human ABHD16A expressed in HEK293 cells at 20 to 200 uM preincubated for 1 hr followed by TAMRA-FP addition measured after 1 hr by fluorescence based ABPP analysis; assay type: cell-based
# [8] = target: T2, Phosphatidylserine lipase ABHD16A (Homo sapiens); assay: Ratio of IC50 for reversible inhibition of human ABHD16A expressed in HEK293 cells to IC50 for inhibition of human ABHD16A expressed in HEK293 cells; assay type: cell-based; summary of the method: as §2
# [9] = target: T4, Phosphatidylserine lipase ABHD16A (Rattus norvegicus); assay: Inhibition of TAMRA-FP binding to ABHD16A in rat cerebellar membranes at 1 uM preincubated for 1 hr followed by TAMRA-FP addition measured after 1 hr by fluorescence based ABPP analysis; assay type: cell membranes; details: Cerebellum, Membrane
# Summary of the method: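 Competitive ABPP on rat cerebellar membrane proteome. Proteome was pretreated with inhibitor, then labeled with the serine hydrolase probe TAMRA-FP. Loss of labeling of the band migrating at ~63 kDa, assigned as ABHD16A, was the read-out.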
# [10] = target: T2, Phosphatidylserine lipase ABHD16A (Homo sapiens); assay: Potency index, ratio of tetrahydrolipstatin IC50 to compound IC50 for inhibition of ABHD16A (unknown origin)
SMILES,activity at 10 µM [1] [%],Activity [2] [%],further results
Cc1nc(-c2cc3c(cc2C(C)C)CC[C@H]2[C@](C)(CO)CCC[C@]32C)cs1,98.7,66.3,–
COC(=O)[C@]1(C)CCC[C@]2(C)c3cc(-c4csc(-c5ccccc5)n4)c(C(C)C)cc3CC[C@@H]12,89.8,73.8,–
CC[n+]1c(-c2cc3c(cc2C(C)C)CC[C@H]2[C@](C)(C(=O)OC)CCC[C@]32C)csc1C,91.1,81.5,–
COC(=O)[C@]1(C)CCC[C@]2(C)c3cc(-c4csc(C#N)n4)c(C(C)C)cc3CC[C@@H]12,94.3,42.8,Activity [3]: 25%; IC50 [4]: 31.6 µM; inhibition [5]: Active; IC50 [6]: 4.9 to 5.2 µM; inhibition [7]: inactive; Ratio IC50 [8]: 6.4
CC(C)c1cc2c(cc1-c1csc(N)n1)[C@@]1(C)CCC[C@@](C)(CO)[C@@H]1CC2,87.8,74.6,–
CC(C)c1cc2c(cc1-c1cscn1)[C@@]1(C)CCC[C@@](C)(CO)[C@@H]1CC2,96.3,65.9,–
COC(=O)[C@]1(C)CCC[C@]2(C)c3cc(-c4csc(N)n4)c(C(C)C)cc3CC[C@@H]12,103,58.2,–
COc1nn(-c2ccc(F)cc2)c(=O)o1,–,–,inhibition [9]: Active; Ratio IC50 [10]: 5.3
CC(C)c1cc2c(cc1-c1cscn1)[C@@]1(C)CCC[C@@](C)(C(=O)O)[C@@H]1CC2,98.4,91.5,–
COC(=O)[C@]1(C)CCC[C@]2(C)c3cc(-c4csc(-c5ccccc5Cl)n4)c(C(C)C)cc3CC[C@@H]12,101,86.6,–
COC(=O)[C@]1(C)CCC[C@]2(C)c3cc(-c4cscn4)c(C(C)C)cc3CC[C@@H]12,91.5,50.3,–
COC(=O)[C@]1(C)CCC[C@]2(C)c3cc(-c4csc(-c5ccc(Cl)cc5)n4)c(C(C)C)cc3CC[C@@H]12,96.6,99.3,–
